Reference: ChEMBL document CHEMBL1133674, “A peptide prodrug approach for improving bisphosphonate oral absorption” (J Med Chem, 2000)
Residues, ends and D or L forms follow the SMILES beside them.

Assays:
[1] = (§1) Basolateral to apical fluxes across Caco-2 cell monolayers at 37 degree celsius was studied.; format: ADME, organism-based; conditions: human, read-out: Permeability
Procedure, shortened: (§2)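 Caco-2 monolayers (passage 46-48) grown on collagen-coated polycarbonate Transwell filters, 21-25 days after seeding at 80 000 cells/cm2; TEER checked the day before. Transport run in HBSS with 25 mM Hepes, pH 7.4, at 37 °C with stirring. Receiver sampled at intervals up to 4 h, radioactivity counted by scintillation. Papp = dQ/dt·1/(AC0), computed separately for bisphosphonate and Pro-Phe parts; mean ± SD.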

[2] = Apical to basolateral fluxes across Caco-2 cell monolayers at 37 degree celsius was studied.; format: ADME, organism-based; conditions: human, read-out: Permeability; procedure, shortened: as §2
Homo sapiens = species: Homo sapiens; assay: as §1; format: ADME, organism-based; procedure, shortened: as §2
[3] = Bioavailability by the ratios of 14C p.o. /14C i.v. accumulated in urine at 24 hr (dose 10 mg/kg p.o.); format: ADME, organism-based; conditions: eutheria, in vivo, po
Procedure, shortened: (§3)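 Male Sabra rats, housed in metabolic cages, fasted overnight, dosed by stomach tube at 10 mg/kg bisphosphonate equivalent (n = 6). A 1 mg/kg iv jugular-cannula group served as reference. 14C in tibia or urine measured at 24 h by sample-oxidizer combustion and scintillation counting. F = (amount po × Div)/(amount iv × Dpo) × 100.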

[4] = Bioavailability by the ratios of 14C p.o. /14C i.v. accumulated in bone at 24 hr (dose 10 mg/kg p.o.); format: ADME, organism-based, Bone element; conditions: eutheria, in vivo, po; procedure, shortened: as §3
[5] = Inhibition of HAP dissolution was determined […] at 0.24 mM concentration *: p<0.05; conditions: 240 µM
Procedure, shortened: (§4)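 Hydroxyapatite tablets (300 mg, 10 mm), wax-coated so that one face is exposed, were stirred overnight at 37 °C in drug solution (240 or 48 µM in Tris, pH 7.4). They were then moved to acetate buffer, pH 5, at 37 °C. Dissolved calcium was read by atomic absorption at timed points, with the medium replenished after each sample.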

[6] = Inhibition of HAP formation, by the compound (0.1 mM) absorbed, was obtained in vitro studies.*: p<0.05; conditions: 100 µM
Procedure, shortened: (§5)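 HAP precipitation was run with calcium 3.87 mM and phosphate 2.32 mM (Ca/PO4 1.67) in 0.05 M Tris, pH 7.4. Compound (0.1 or 1 mM) was dissolved in the phosphate solution. After 24 h incubation, filtrate calcium was measured by atomic absorption spectroscopy.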

[7] = Inhibition of HAP formation, by the compound (1.0 mM) absorbed, was obtained in vitro studies.*: p<0.05; conditions: 1000 µM; procedure, shortened: as §5
[8] = (§6) Inhibition of HAP dissolution was determined […] at 0.048 mM concentration *: p<0.05; conditions: 48 µM; procedure, shortened: as §4
[9] = as §6; set-up: scale not given: the % may be the effect or the level left; conditions: 48 µM; procedure, shortened: as §4
[10] = Inhibition of HAP dissolution was determined in […] at 0.24 mM concentration *: p<0.05; set-up: scale not given: the % may be the effect or the level left; conditions: 240 µM; procedure, shortened: as §4

Compound: O=C(O)[C@H](Cc1ccccc1)NC(=O)[C@@H]1CCCN1 (H-Pro-Phe-OH)
- Papp B→A [1]: 1.14 ×10⁻⁶ cm/s
- Papp A→B [2]: 2.29 ×10⁻⁶ cm/s

Compound: O=C(N[C@@H](Cc1ccccc1)C(=O)NCCC(O)(P(=O)(O)O)P(=O)(O)O)[C@@H]1CCCN1 (stereo in doubt; form 1)
- Permeability (Homo sapiens): 0.41 ×10⁻⁶ cm/s
- Papp A→B [2]: 0.5 ×10⁻⁶ cm/s

Compound: O=C(N[C@@H](Cc1ccccc1)C(=O)NCCCC(O)(P(=O)(O)O)P(=O)(O)O)[C@@H]1CCCN1 (stereo in doubt; form 1)
- Bioavailability [3]: 3.1%
- Permeability (Homo sapiens): 0.16 ×10⁻⁶ cm/s
- Bioavailability [4]: 1.74%
- Papp A→B [2]: 0.23 ×10⁻⁶ cm/s

Compound: O=C(N[C@@H](Cc1ccccc1)C(=O)NCCC(O)(P(=O)(O)O)P(=O)(O)O)[C@@H]1CCCN1 (stereo in doubt; form 2)
- Inhibition [5]: 59.1%
- Bioavailability [3]: 3.17%
- Initial concentration [6]: 83.8%
- Permeability (Homo sapiens): 0.09 ×10⁻⁶ cm/s
- Initial concentration [7]: 40.5%
- Inhibition [8]: 79.4%
- Bioavailability [4]: 1.65%
- Papp A→B [2]: 0.11 ×10⁻⁶ cm/s

Compound: O=C(N[C@@H](Cc1ccccc1)C(=O)NCCCC(O)(P(=O)(O)O)P(=O)(O)O)[C@@H]1CCCN1 (stereo in doubt; form 2)
- Permeability (Homo sapiens): 0.55 ×10⁻⁶ cm/s
- Papp A→B [2]: 1.03 ×10⁻⁶ cm/s

Compound: OC[C@@H](O)[C@@H](O)[C@H](O)[C@H](O)CO [MANNITOL]
- Papp B→A [1]: 0.22 ×10⁻⁶ cm/s
- Papp A→B [2]: 0.26 ×10⁻⁶ cm/s

Compound: NCCC(O)(P(=O)(O)O)P(=O)(O)O [PAMIDRONIC ACID]
- Bioavailability [3]: 1.74%
- Control [9]: 79.4%
- Control [10]: 55.7%
- Initial concentration [6]: 63.8%
- Papp B→A [1]: 0.04 ×10⁻⁶ cm/s
- Initial concentration [7]: 46.9%
- Bioavailability [4]: 0.44%
- Papp A→B [2]: 0.05 ×10⁻⁶ cm/s
